Measurements taken from ChEMBL document CHEMBL1142086, “Flavonoid dimers as bivalent modulators for pentamidine and sodium stiboglucanate resistance in leishmania” (Antimicrob Agents Chemother, 2007).
Activity calls are given as the source filed them. Unless noted, no cut-off for these calls is given here.

Tests used:
[1] = tested on: Leishmania donovani; assay: Cytotoxicity against wild-type Leishmania donovani LdAG83 by MTS assay; assay type: organism-based; settings: AG83
Method in brief: (§1)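 Promastigotes in Schneider's Drosophila medium (pH 6.9) with 10% heat-inactivated FCS, 4 mM glutamine and gentamicin at 27°C. Seeded at 10^5 cells/well, exposed to a range of modulator concentrations (up to 200 μM) for 72 h at 27°C. MTS/PMS added, 4 h colour development, OD 490 nm. Survival expressed relative to untreated wells; ≥2 independent experiments in triplicate.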

[2] = tested on: Leishmania enriettii; assay: Cytotoxicity against pentamidine-resistant Leishmania enriettii LePentR50 by MTS assay; assay type: organism-based; method in brief: as §1
[3] = tested on: Leishmania donovani; assay: Cytotoxicity against SSG-resistant Leishmania donovani Ld39 by MTS assay; assay type: organism-based; method in brief: as §1
[4] = Resistance reversal as >50% reduction in SSG IC50 in drug-resistant Leishmania donovani Ld39 by MTS assay; assay type: functional
Method in brief: (§2)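 Promastigotes seeded at 10^5 cells/well and incubated 72 h at 27°C with serial concentrations of SSG (L. donovani) or pentamidine (L. enriettii LePentR50), each with 6 μM modulator or DMSO solvent control. Survival read by MTS/PMS at 490 nm after 4 h. […] Triplicates per concentration.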

[5] = Resistance reversal as >50% reduction in pentamidine IC50 in wild-type Leishmania enriettii by MTS assay; assay type: functional
Method in brief: (§3)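 L. enriettii promastigotes are wild type, LeMDR1−/− (no drug in culture) or LeV160 (maintained in 160 μg/ml vinblastine). Seeded at 10^5 cells/well with graded pentamidine plus 6 μM modulator for 72 h at 27°C. MTS read-out at 490 nm gives the pentamidine IC50. Three independent experiments in triplicate.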

[6] = Resistance reversal as >50% reduction in SSG IC50 in drug-resistant Leishmania donovani Ld2001 by MTS assay; assay type: functional; method in brief: as §2
[7] = tested on: Leishmania enriettii; assay: Increase of pentamidine accumulation in drug-resistant Leishmania enriettii LePentR50 promastigotes at 30 uM after 3 hrs; assay type: functional, organism-based
Method in brief: (§4)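 4-day-old LePentR50 promastigotes (2 × 10^8 cells/ml, 1 ml) incubated with 0.84 mM pentamidine plus modulator (0, 15, 30, 60 μM) for 3 h at 27°C in the dark. Cells washed with cold PBS and lysed in 75% acetonitrile by freeze-thaw. Pentamidine quantified by ion-pair C18 HPLC at 265 nm against a standard curve and expressed per mg protein. Triplicates, repeated twice.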

[8] = Effect on modulating SSG-resistance of Leishmania donovani Ld39 promastigotes assessed as reversal of resistance at 6 uM after 72 hrs by MTS; assay type: functional
Method in brief: (§5)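 Ld39 or LdAG83 promastigotes seeded at 10^5 cells/well with serial SSG dilutions plus modulator (0, 1, 2, 4, 6 μM) for 72 h at 27°C. SSG concentrations differ between the two strains. Percentage survivors by MTS. Triplicate points, three separate experiments.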

[9] = Effect on modulating drug-resistance of wild type SSG-sensitive Leishmania donovani LdAG83 promastigotes assessed as reversal of resistance at 6 uM after 72 hrs by MTS; assay type: functional; method in brief: as §5
[10] = Toxicity against pentamidine-resistance Leishmania enriettii LePentR50 upto 6 uM
[11] = tested on: Leishmania enriettii; assay: Increase of pentamidine accumulation in drug-resistant Leishmania enriettii LePentR50 promastigotes at 60 uM after 3 hrs; assay type: functional, organism-based; method in brief: as §4
[12] = tested on: Leishmania donovani; assay: Increase of SSG accumulation in drug-resistant Leishmania donovani Ld2001 at 30 uM relative to LdAG83 cells; assay type: functional, organism-based
Method in brief: (§6)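 Axenic amastigotes made by shifting 4-day promastigotes into supplemented M199 at 37°C for 24 h. 1 ml (2 × 10^8 cells/ml) incubated with 0.05 mM SSG plus modulator (0, 30, 60 μM) for 3 h at 37°C. After PBS washes, cells digested in nitric acid. Total Sb measured by ICP-MS (m/z 121/123, In internal standard), in nmol/mg protein. Expressed as % of LdAG83; triplicates, two experiments.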

[13] = Resistance reversal as >50% reduction in pentamidine IC50 in Leishmania enriettii LeMDR1-/- by MTS assay; assay type: functional; method in brief: as §3
[14] = tested on: Leishmania donovani; assay: Increase of SSG accumulation in drug-resistant Leishmania donovani Ld39 at 30 uM relative to LdAG83 cells; assay type: functional, organism-based; method in brief: as §6
[15] = tested on: Leishmania enriettii; assay: Increase of pentamidine accumulation in drug-resistant Leishmania enriettii LePentR50 promastigotes at 15 uM after 3 hrs; assay type: functional, organism-based; method in brief: as §4
[16] = Resistance reversal as >50% reduction in pentamidine IC50 in drug-resistant Leishmania enriettii LePentR50 by MTS assay; assay type: functional; method in brief: as §2
[17] = tested on: Leishmania donovani; assay: Increase of SSG accumulation in drug-resistant Leishmania donovani Ld2001 at 60 uM relative to LdAG83 cells; assay type: functional, organism-based; method in brief: as §6
[18] = Effect on modulating pentamidine-resistance of Leishmania enriettii LePentR50 assessed as decrease in survival after 72 hrs by MTS; assay type: functional
Method in brief: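 LePentR50 promastigotes seeded at 10^5 cells/well, exposed 72 h at 27°C to graded modulator alone or with 60 μg/ml pentamidine. MTS survival as percentage of untreated. […] Triplicates, three repeats.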

[19] = Resistance reversal as >50% reduction in pentamidine IC50 in Leishmania enriettii LeV160 overexpressing LeMDR1 by MTS assay; assay type: functional; method in brief: as §3
[20] = Resistance reversal as >50% reduction in SSG IC50 in wild-type Leishmania donovani LdAG83 by MTS assay; assay type: functional; method in brief: as §2
[21] = tested on: Leishmania donovani; assay: Increase of SSG accumulation in drug-resistant Leishmania donovani Ld39 at 60 uM relative to LdAG83 cells; assay type: functional, organism-based; method in brief: as §6
[22] = tested on: Leishmania enriettii; assay: Cytotoxicity against drug-resistant Leishmania enriettii LePentR50 at 60 uM after 3 hrs; assay type: organism-based; settings: in vitro
[23] = tested on: Leishmania donovani; assay: Cytotoxicity against wild-type Leishmania donovani at 60 uM after 3 hrs; assay type: organism-based; settings: in vitro

**Q.** With `O=c1cc(-c2ccc(OCCOCCOCCO)cc2)oc2cc(O)cc(O)c12` as the molecule, how does the IC50 [1] read?
**A.** > 200 µM

**Q.** What about the IC50 [2] of the same molecule?
**A.** > 200 µM

**Q.** And the IC50 [3]?
**A.** > 200 µM

**Q.** Which results are given for `O=c1cc(-c2ccc(OCCOCCOCCOCCOc3ccc(-c4cc(=O)c5c(O)cc(O)cc5o4)cc3)cc2)oc2cc(O)cc(O)c12`?
**A.** Resistance reversal [4]: Active; Resistance reversal [5]: Active; IC50 [1]: 7 µM; Resistance reversal [6]: Active; Drug uptake [7]: 4.69 µM; Resistance reversal [8]: Dose-dependent effect; Resistance reversal [9]: inactive; Toxicity [10]: Not Toxic; Drug uptake [11]: 26.6 µM; Drug uptake [12]: 83%; Resistance reversal [13]: Active; Drug uptake [14]: 74%; Drug uptake [15]: 2.95 µM; Resistance reversal [16]: Active; Drug uptake [17]: 69%; EC50 [18]: 0.94 µM; Resistance reversal [19]: Active; Resistance reversal [20]: inactive; IC50 [2]: > 200 µM; Drug uptake [21]: 90%; Activity [22]: Not Active; IC50 [3]: 10 µM; Activity [23]: Not Active

**Q.** Which IC50 [1] does the source give for `O=c1cc(-c2ccc(OCCOCCOCCOCCOCCOCCOCCOCCOCCOCCOCCOCCOCCOc3ccc(-c4cc(=O)c5c(O)cc(O)cc5o4)cc3)cc2)oc2cc(O)cc(O)c12` here?
**A.** 50 µM

**Q.** And the IC50 [3]?
**A.** 60 µM

**Q.** Which results are given for `O=c1cc(-c2ccc(OCCOCCOCCOCCOCCOCCOCCOCCOCCOCCOc3ccc(-c4cc(=O)c5c(O)cc(O)cc5o4)cc3)cc2)oc2cc(O)cc(O)c12`?
**A.** IC50 [1]: > 200 µM; IC50 [3]: > 200 µM

**Q.** With `O=c1cc(-c2ccc(OCCOCCOCCOCCOCCOCCOc3ccc(-c4cc(=O)c5c(O)cc(O)cc5o4)cc3)cc2)oc2cc(O)cc(O)c12` as the molecule, how does the IC50 [1] read?
**A.** 11 µM

**Q.** What about the IC50 [2] of the same molecule?
**A.** 40 µM

**Q.** And the IC50 [3]?
**A.** 13 µM

**Q.** With `O=c1cc(-c2ccc(OCCOCCOCCOCCOCCOc3ccc(-c4cc(=O)c5c(O)cc(O)cc5o4)cc3)cc2)oc2cc(O)cc(O)c12` as the molecule, how does the IC50 [1] read?
**A.** 30 µM

**Q.** And the IC50 [2]?
**A.** 70 µM

**Q.** What about the IC50 [3] of the same molecule?
**A.** 42 µM

**Q.** Which IC50 [1] does the source give for `O=c1cc(-c2ccc(O)cc2)oc2cc(O)cc(O)c12` [APIGENIN] here?
**A.** 32 µM

**Q.** What about the IC50 [2] of the same molecule?
**A.** 55 µM

**Q.** What about the IC50 [3] of the same molecule?
**A.** 43 µM

**Q.** With `O=c1cc(-c2ccc(OCCOCCOCCOCCOCCOCCOCCOCCOc3ccc(-c4cc(=O)c5c(O)cc(O)cc5o4)cc3)cc2)oc2cc(O)cc(O)c12` as the molecule, how does the IC50 [1] read?
**A.** 12 µM

**Q.** What about the IC50 [3] of the same molecule?
**A.** 14 µM

**Q.** For `O=c1cc(-c2ccc(OCCOc3ccc(-c4cc(=O)c5c(O)cc(O)cc5o4)cc3)cc2)oc2cc(O)cc(O)c12`, which IC50 [1] is on record?
**A.** 95 µM

**Q.** With `O=c1cc(-c2ccc(OCCOCCOCCOc3ccc(-c4cc(=O)c5c(O)cc(O)cc5o4)cc3)cc2)oc2cc(O)cc(O)c12` as the molecule, how does the Resistance reversal [4] read?
**A.** Active

**Q.** And the IC50 [1]?
**A.** 8 µM

**Q.** And the Resistance reversal [6]?
**A.** Active

**Q.** And the Resistance reversal [8]?
**A.** Dose-dependent effect

**Q.** What about the Resistance reversal [13] of the same molecule?
**A.** Active

**Q.** What about the Resistance reversal [16] of the same molecule?
**A.** Active

**Q.** What about the EC50 [18] of the same molecule?
**A.** 1.85 µM

**Q.** What about the Resistance reversal [19] of the same molecule?
**A.** Active

**Q.** What about the Resistance reversal [20] of the same molecule?
**A.** inactive

**Q.** And the IC50 [3]?
**A.** 11 µM

**Q.** Which results are given for `O=c1cc(-c2ccc(OCCOCCOCCOCCOCCOCCOCCOCCOCCOc3ccc(-c4cc(=O)c5c(O)cc(O)cc5o4)cc3)cc2)oc2cc(O)cc(O)c12`?
**A.** IC50 [1]: 10 µM; IC50 [3]: 14 µM
